Structures are written as SMILES.

The nature of data set [1]: Toxic activity against VERO cells. The conditions noted are these: Chlorocebus sabaeus. It counts as toxicity, cell-based. The essentials: (§1)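 Cytotoxicity tested at concentrations up to 100 μM in PBM, CEM and Vero cells.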
Data set [2] is described as follows: Toxic activity against peripheral blood mononuclear cells. It counts as toxicity. The essentials: as §1
Data set [3] is described as follows: In vitro anti-HIV activity in peripheral blood mononuclear cells. The class given is functional. In outline:
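Antiviral assay in primary lymphocytes (peripheral blood mononuclear cells) infected with HIV-1; activity reported as EC50.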

For another data set, the system named is CCRF-CEM. Nature of the data set: The cytotoxicity against CEM cells. It counts as functional, cell-based. The conditions noted are these: Homo sapiens. The essentials: as §1
The next data set deals with HepG2. Kind of data set: In vitro effective concentration against hepatitis B virus was determined in 2.2.15 cells. The class given is functional, cell-based. The conditions noted are these: Homo sapiens.

Regarding `Nc1ccn([C@@H]2C[Se][C@@H](CO)O2)c(=O)n1`, the IC50 (in data set [1]; in data set [2]; with CCRF-CEM) was above 100 µM in each case. In data set [3], the midpoint of the response, the EC50, lay at 2.4 µM.

As to `Nc1nc(=O)n([C@@H]2C[Se][C@@H](CO)O2)cc1F`, the IC50 (in data set [1]; in data set [2]; in the data set on CCRF-CEM) was above 100 µM throughout. This compound displayed an EC50 in data set [3] above 10 µM.

As to `Nc1nc(=O)n([C@H]2C[Se][C@@H](CO)O2)cc1F`, the IC50 (in data set [1]; in data set [2]; with CCRF-CEM) was above 100 µM throughout. Besides, the EC50 in the data set with HepG2 turned out to be 1.2 µM; in data set [3] it was 0.51 µM.

In the case of `Nc1ccn([C@H]2C[Se][C@@H](CO)O2)c(=O)n1`, the IC50 (in data set [1]; in data set [2]; in the data set with CCRF-CEM) was above 100 µM each time. Further, the results for the EC50 (with HepG2; in data set [3]) were 1.2 µM and 0.88 µM, respectively.

Take `Nc1ccn([C@@H]2CSC(CO)O2)c(=O)n1` (single isomer, unassigned) [LAMIVUDINE]: the IC50 (in data set [1]; in data set [2]; in the data set with CCRF-CEM) was above 100 µM in each case. The results for the EC50 (with HepG2; in data set [3]) were 0.008 µM and 0.07 µM, respectively.

By IC50 is commonly meant the midpoint of a concentration-inhibition curve. High values mean weaker potency in that assay, low ones greater potency in that assay. Usually EC50 stands for the concentration at which the effect is half-maximal.

The values above are taken from ChEMBL document CHEMBL1130145, “Synthesis, anti-human immunodeficiency virus and anti-hepatitis B virus activities of novel oxaselenolane nucleosides” (J Med Chem, 1997).
